Assay results taken from PMC12034843 (Drug Design, Development and Therapy, 2025).
Ends that are not written are not given here.

Experiments:
[1] = In vitro release from exosome-SPION; type: physicochemical; details: PBS, 37 °C, fitted with OriginPro 2021
In short: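 Test peptide loaded in SPION-decorated exosomes was placed in a dialysis bag (MWCO 80 kD) and incubated at 37 °C in PBS. Samples were withdrawn at selected intervals and peptide was quantified by reverse-phase HPLC on a C18 column. Percent release was calculated as (concentration in PBS × PBS volume) / (concentration in mother liquor × mother liquor volume) × 100%.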

MIN-6 cells = assay: Insulin secretion of MIN-6 cells; type: cell-based; details: 100 nmol/L, 1 h, 8.3 mmol/L GLC and 0.8 mmol/L palmitic acid, MF density 1 T for /MF groups, n = 6
[2] = Pharmacokinetic study after tail vein injection; type: in vivo; details: Kunming mice, 5 mg/kg, HPLC, n = 6
In short: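 Kunming mice ([…], 18–22 g) were randomised into groups of six and given 5 mg/kg by tail-vein injection, either as free peptide or as the peptide-equivalent dose in exosome-SPION form. At intervals, 20 μL of tail-vein blood was taken with heparinised micropipettes and mixed into 1 mL PBS. Samples were centrifuged at 10,000 rpm for 10 min, and peptide in the supernatant was quantified by C18 HPLC.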

HSDAVFTDNYTRLRKQVAAKKYLQSIKNKRY-NH2 (C-terminus assumed) [BAY 55-9837]
first-order fitted release equation y = a × (1 – exp(−b × x)): a [1]: 53.92 | insulin secretion compared to the model group (MIN-6 cells): significantly enhance insulin secretion | time after injection at which it could not be detected in plasma [2]: 110 min
